Activity calls are given as the source filed them. The rule behind the calls is not given here. Square brackets hold non-standard residues; d marks the D form. Peptide text beside a SMILES is read from it. Dolaproine = CO[C@@H]([C@@H]1CCCN1)[C@@H](C)C(=O)O; Dil = CC[C@H](C)[C@H](NC)[C@@H](CC(=O)O)OC; NMeV = CN[C@H](C(=O)O)C(C)C
Experiments:
MDA-MB-231 [1] = test: Cell cycle arrest in human MDA-MB-231 cells assessed as accumulation at S phase at 125 nM after 24 hrs by RNaseA/propidium iodide staining based FACSCalibur flow cytometry (reference value: 19.96 %); type: functional
MDA-MB-231 [2] = test: Cytotoxicity against human MDA-MB-231 cells assessed as reduction in cell viability incubated for 96 hrs by XTT assay; type: functional, cell-based
Outline: (§1)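 XTT viability assay on human breast cancer cells. Cells were seeded at 5000 cells/well, left to adhere overnight, then exposed to increasing compound concentrations for 96 h in complete medium with DMSO below 0.05% final. Wells were washed and refed, then given XTT reagent for 3 h, with absorbance read at 450 nm. Response was normalized to DMSO controls. Tetraplicates, three independent experiments. IC50 from a four-parameter variable-slope fit.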

Tubulin (Homo sapiens) = Tubulin (Homo sapiens) (UniProt P68371+Q9H4B7+P0DPH7+P68366+Q13509+Q71U36+P04350+Q3ZCM7+P07437+P68363+Q9BQE3+Q6PEY2+Q13885+Q9BVA1+Q9BUF5); test: Inhibition of microtubule in human MDA-MB-231 cells assessed as reduction in microtubule network in interphase cells measured after 24 hrs by DAPI staining based immunofluorescence microscopic analysis; type: cell-based; settings: dose 5-625 nM
Outline: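 MDA-MB-231 cells (10 000/well, 70–80% confluent) treated 24 h at 5, 25, 125 and 625 nM in DMEM. Fixed in 4% paraformaldehyde, permeabilized with 0.2% Triton X-100, blocked in 5% BSA, stained with anti-α-tubulin (DM1A, 1:800, 16 h) and Alexa Fluor 488 secondary, nuclei with DAPI. Imaged at 40×; interphase microtubule network quantified, unpaired two-tailed t test.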

MDA-MB-231 [3] = test: Cell cycle arrest in human MDA-MB-231 cells assessed as accumulation at sub G1 phase at 125 nM after 24 hrs by RNaseA/propidium iodide staining based FACSCalibur flow cytometry (reference value: 3.27 %); type: functional
MDA-MB-231 [4] = test: Inhibition of cell migration in human MDA-MB-231 cells assessed as reduction of cell mobility at 5 nM measured at 24 hrs by well scratch method; type: functional, cell-based
Outline: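 MDA-MB-231 cells (3 × 10^4/well) attached overnight, then exposed to 5 nM in serum-free DMEM for 48 h. Monolayer scratched, debris washed off, complete medium added without drug. Images taken at 10× at 0 h and after 24 h; percentage wound coverage quantified. Two-tailed unpaired t test.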

SK-BR-3 = test: Cytotoxicity against human SKBR3 cells assessed as reduction in cell viability incubated for 96 hrs by XTT assay; type: functional, cell-based; settings: SK-BR-3, 96 h; outline: as §1
MDA-MB-231 [5] = test: Induction of mitochondrial disintegration in human MDA-MB-231 cells at 625 nM measured after 24 hrs by Mitotracker green dye based fluorescence microscopy; type: functional, cell-based
Outline: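 MDA-MB-231 cells (7000/well) grown overnight in DMEM with 10% FBS, then given 5, 25, 125 or 625 nM for 24 h. Live cells labelled 30 min with 75 nM MitoTracker Green FM in serum- and phenol red-free DMEM, counterstained with DAPI for 15 min, and imaged by fluorescence microscopy at 40× to view mitochondrial fission.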

MDA-MB-231 [6] = test: Cell cycle arrest in human MDA-MB-231 cells assessed as accumulation at G1 phase at 125 nM after 24 hrs by RNaseA/propidium iodide staining based FACSCalibur flow cytometry (reference value: 37.64 %); type: functional
BT-474 = test: Cytotoxicity against human BT-474 cells assessed as reduction in cell viability incubated for 96 hrs by XTT assay; type: functional, cell-based; settings: BT-474, 96 h; outline: as §1
MDA-MB-231 [7] = test: Cell cycle arrest in human MDA-MB-231 cells assessed as accumulation at G2/M phase at 125 nM after 24 hrs by RNaseA/propidium iodide staining based FACSCalibur flow cytometry (reference value: 26.37 %); type: functional

## CC[C@H](C)[C@@H]([C@@H](CC(=O)N1CCC[C@H]1[C@H](OC)[C@@H](C)C(=O)N[C@@H](Cc1ccccc1)C(=O)O)OC)N(C)C(=O)[C@@H](NC(=O)[C@@H](NC)C(C)C)C(C)C (H-[NMeV]V[Dil][Dolaproine]F-OH)
MDA-MB-231 [1]
  Activity: 16.11%
MDA-MB-231 [2]
  IC50: Not Active
Tubulin (Homo sapiens)
  inhibition: Dose-Dependent Effect
MDA-MB-231 [3]
  Activity: 9.66%
MDA-MB-231 [4]
  inhibition: Active
SK-BR-3
  IC50: 5.3 nM
MDA-MB-231 [5]
  Activity: inactive
MDA-MB-231 [6]
  Activity: 30.88%
BT-474
  IC50: 8.8 nM
MDA-MB-231 [7]
  Activity: 32.79%
